An excerpt weighted towards active compounds, which were near 2.3% of everything screened.
STEP inh: inhibitors of human striatal-enriched phosphatase STEP; P54829; recombinant STEP, OMFP fluorogenic substrate, fluorescence; inhibition, % at 20 µM; hit rate 0.25% among 360,000; AID 588621;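 active = inhibition at 20 µM, scaled per plate between control wells, above about 37%, limit read from the data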;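 note: 0% = DMSO with enzyme and substrate and 100% = substrate only without enzyme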
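Material: STEP (striatal-enriched tyrosine phosphatase) enzyme, cell-free | Medium: 50 mM Bis-Tris pH 6.0 with 2.5 mM DTT and 0.005% Tween 20 | Read-out: Percent inhibition scaled to no-enzyme and uninhibited-enzyme controls, plate-pattern corrected | Signal: Fluorescence read at 480 nm ex / 540 nm em | Times: 20 min reaction, room temperature, in the dark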
DNMT1 inh: DNMT1 (human) enzyme inhibition; P26358; hit rate 0.83% among 360,000; inhibition (reported as % activation of signal), % at 10 µM; DNMT1 molecular beacon, Hinp1I cleavage, fluorescence; in the data active = inhibition above about 50%
LMPTP inh: LMPTP (human) inhibition; P24666; hit rate 0.22% among 360,000; inhibition, % at 20 µM; recombinant LMPTP-A, OMFP fluorogenic substrate, fluorescence intensity;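 active = compounds that cut the enzyme signal by at least half of the control window in the single-dose screen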;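 note: plate controls were DMSO wells with enzyme plus substrate for no effect and substrate without enzyme for full effect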
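Assay system: LMPTP-A enzyme. Input: 0.625 nM LMPTP-A final. Probe or stimulus: 400 µM OMFP. Compound dosing: single 20 µM dose. Schedule: 50 min dark incubation at room temperature. Detection: fluorescence intensity of OMFP turnover product. Read-out: percent inhibition versus substrate-only and uninhibited controls. Benchmarks: no-enzyme low control, uninhibited high control.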
Scp1 inh: blocks human Scp-1 phosphatase activity; Q9GZU7; Recombinant Scp1, phosphopeptide, malachite green phosphate absorbance; inhibition, % at 20 µM; hit rate 0.88% among 340,000; AID 493091;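 active = inhibition above about 50% at 20 µM, limit read from the data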;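 note: plate controls were DMSO wells with enzyme for no effect and wells lacking enzyme for full effect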
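System: truncated SCP-1 phosphatase (76-261aa); medium: Tris acetate buffer pH 5.5 with MgCl2 and Tween-20; incubation: 45 min room-temperature reaction, 5 min colour, 30 min stabiliser; compound: single 20 µM dose, 1% DMSO; reagent: Phosphorylated 17-residue peptide substrate; read-out: % inhibition at 20 µM; technique: colorimetric free-phosphate detection, absorbance 630 nm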
Rpn11 block: inhibitors of human proteasome Rpn11. hit rate 0.59% among 360,000. human 26S proteasome, Ub4-pepOG fluorescence polarization; 20S core pre-blocked with epoxomicin. O00487. inhibition, % at 20 µM;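 active = inhibition at 20 µM, scaled to each plate's controls, above about 33%, limit read from the data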
SUMO1-SIM PPI: alters human SUMO1 binding to SIM partners | inhibition, % at 20 µM | hit rate 0.33% among 360,000 | P63165 | SUMO1 binding to a labelled peptide, TR-FRET, 1 h; in the data active = inhibition above about 37%
Rpn11 inh conf: confirmation of human proteasome Rpn11 inhibitors. hit rate 29% among 1,900. shares compounds with Rpn11 block. purified human 26S proteasome, Ub4-pepOG fluorescence polarization; proteasome pretreated with epoxomicin. AID 602318. inhibition, % at 20 µM
MMP-2 counter: MMP-2 (human) inhibition counter-screen; recombinant MMP-2, FRET peptide cleavage fluorescence; shares compounds with Rpn11 block; hit rate 4% among 1,900; AID 602330; inhibition, % at 20 µM;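 note: human MMP-2 activated beforehand with APMA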
Target sequence (P08253 whole entry, looked up): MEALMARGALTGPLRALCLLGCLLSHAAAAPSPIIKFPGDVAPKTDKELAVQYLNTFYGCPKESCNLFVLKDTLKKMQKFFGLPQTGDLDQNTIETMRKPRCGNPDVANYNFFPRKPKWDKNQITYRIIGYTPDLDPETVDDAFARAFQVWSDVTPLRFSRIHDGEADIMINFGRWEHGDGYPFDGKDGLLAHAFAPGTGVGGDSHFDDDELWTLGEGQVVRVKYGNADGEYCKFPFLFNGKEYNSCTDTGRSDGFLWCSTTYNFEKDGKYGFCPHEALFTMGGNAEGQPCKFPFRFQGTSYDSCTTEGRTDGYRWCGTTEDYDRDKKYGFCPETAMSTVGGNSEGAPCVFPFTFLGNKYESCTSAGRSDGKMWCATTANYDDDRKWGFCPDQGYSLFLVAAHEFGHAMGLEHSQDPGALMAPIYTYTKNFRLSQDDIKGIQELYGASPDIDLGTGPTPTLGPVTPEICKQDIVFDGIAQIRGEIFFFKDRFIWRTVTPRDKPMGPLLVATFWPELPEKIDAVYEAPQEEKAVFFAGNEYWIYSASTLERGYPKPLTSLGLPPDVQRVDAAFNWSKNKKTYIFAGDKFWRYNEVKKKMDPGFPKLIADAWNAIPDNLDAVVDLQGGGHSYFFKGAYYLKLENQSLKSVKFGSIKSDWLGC
Thrombin inh: counter-screen for RPN11 inhibitors: inhibition of bovine thrombin | bovine thrombin cleavage of Ub4-pepOG, fluorescence polarization | AID 602333 | hit rate 13% among 1,900 | inhibition, % at 20 µM | shares compounds with Rpn11 block;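 active = mean inhibition at least 40% at 20 µM, or signal 3 deviations below plate average, so some actives read negative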;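 note: plate controls were thrombin with DMSO for no effect and buffer wells lacking thrombin for full effect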
The depositor's hits bear a star; · = not tested or not shown; + = active, no number. Cut-off read from the data, not from the text of the source, unless noted: active = inhibition above about 40%; inactive = the rest.

SMILES | STEP inh | DNMT1 inh | LMPTP inh | Scp1 inh | Rpn11 block | SUMO1-SIM PPI | Rpn11 inh conf | MMP-2 counter | Thrombin inh
O=C(C=Cc1ccccc1)c1ccc([N+](=O)[O-])cc1 | 1.4 | 5.3 | -1.2 | -15.2 | -1.1 | -36.8 | · | · | ·
CCN(CC)S(=O)(=O)c1cccc(NC(=O)CSc2nnc(N)s2)c1 | 4.2 | -1.1 | 0.4 | 5.4 | 1.5 | 2.3 | · | · | ·
Cc1ccc(C(=O)O)cc1NC(=S)NC(=O)c1ccc(-c2ccc(Cl)cc2)o1 | 6.6 | 1.5 | 17.6 | -5.2 | 48.5* | -11.0 | 13.2 | 44.9* | -22.8
Cc1ccccc1NC(=S)NCc1cccs1 | -1.0 | -4.5 | -0.8 | -4.3 | 162.5* | 1.8 | 0.5 | -15.8 | -3.9
COc1ccc(Cc2c(-c3ccc(C)cc3)nc3ccc(Cl)cn23)c(C)c1 | -3.7 | 17.9 | 2.2 | · | 44.2* | 6.9 | 51.6* | 23.6 | 37.1
Cc1cccc(NC(=O)CN2C(=O)CCSc3ccc(S(=O)(=O)N4CCOCC4)cc32)c1C | 34.8 | 18.8 | 8.7 | 42.4 | -4.2 | 1.1 | · | · | ·
CCCC(=O)NC(c1ccco1)c1cc(Cl)c2cccnc2c1O (centres undefined) | 2.3 | -1.2 | 2.3 | -1.9 | 42.0* | -6.3 | 11.5 | 16.5 | 0.7
COCCn1c(=N)c(C(=O)NCCc2ccccc2)cc2c(=O)n3cccc(C)c3nc21 | -0.7 | 3.0 | 2.9 | 3.2 | -2.5 | -13.7 | · | · | ·
O=C(C[C@H]1C[C@@H]2c3cc(NC(=O)c4cccnc4)ccc3O[C@@H]2[C@H](CO)O1)NCc1ccncc1 | 0.8 | 0.4 | -1.0 | · | 0.3 | 2.3 | · | · | ·
CC(=O)C1=C(O)C2(C)c3c(O)c(C)c(O)c(C(C)=O)c3OC2CC1=O (centres undefined) | 0.1 | -13.8 | -0.7 | · | 53.6* | 6.5 | 69.2* | 11.6 | 90.7*
O=C(N/N=C/c1ccncc1)c1cccc(N/N=C/c2ccncc2)c1 | 4.3 | -0.7 | 10.2 | -5.2 | 1.3 | -10.2 | · | · | ·
N#Cc1c(-c2cccs2)nc(SCC(=O)c2cccs2)[nH]c1=O | 5.0 | -0.4 | 1.3 | 1.7 | 46.9* | 18.0 | 68.4* | 3.9 | 44.1*
O=C(O)CSc1cc(C(=O)c2cc(F)ccc2O)cn2c(=O)c3c(-c4ccccc4)csc3nc12 | 6.5 | -0.5 | 14.5 | -11.3 | 38.6* | 17.9 | 15.1 | 44.0* | 22.0
O=C(Nc1ccc2c(c1)nc1n2CCOC1)C1CCCCC1 | -0.8 | 3.4 | -1.5 | -1.1 | + | 4.5 | -0.2 | -21.5 | -8.9
CCN(CC)C(=O)Cn1cc(C(=O)C(=O)N2CCN(c3ccc(OC)cc3)CC2)c2ccccc21 | -3.0 | 0.4 | 0.7 | 1.1 | -0.3 | 3.3 | · | · | ·
N#Cc1c(C(F)(F)F)cc(-c2ccc(Cl)c(Cl)c2)nc1SCCN1CCOCC1 | 6.0 | -2.1 | 4.3 | 3.1 | 52.1* | -5.2 | 16.8 | -16.8 | 38.2
ClCC1NCC(c2ccccc2Cl)c2c1[nH]c1ccccc21 (centres undefined) | -5.0 | -7.8 | 2.3 | -0.7 | 71.5* | -2.2 | 33.0 | 37.6 | 18.2
Nc1c(C(=O)NCCN2CCOCC2)c2nc3ccccc3nc2n1CCc1ccccc1F | -6.6 | -28.4 | 2.1 | 3.5 | 11.4 | -5.6 | · | · | ·
O=C(O)CC(C(=O)O)N1C(=O)/C(=C/C=C/c2ccco2)SC1=S (centres undefined) | 89.1* | 79.0* | 65.6* | 87.6* | 64.3* | 112.3* | 96.6* | 58.8* | 20.4
COc1ccc(-n2c(C)cc(/C=C3\C(=N)N4N=C(CC(=O)N5CCOCC5)SC4=NC3=O)c2C)c(OC)c1 | 0.2 | -4.4 | 2.5 | -9.1 | 42.7* | -17.5 | 17.2 | 13.1 | 3.5
C[C@@H]1COC(=O)[C@H](Cc2ccc(F)cc2)C/C=C\C[C@@H](CC(=O)N[C@H](CO)Cc2ccccc2)C(=O)N1 | 0.2 | -0.2 | 2.0 | 12.2 | -1.7 | 8.1 | · | · | ·

Source: PubChem (Sanford-Burnham Center for Chemical Genomics)
